Data reported in ChEMBL document CHEMBL1144398, “Structure-based design, parallel synthesis, structure-activity relationship, and molecular modeling studies of thiocarbamates, new potent non-nucleoside HIV-1 reverse transcriptase inhibitor isosteres of phenethylthiazolylthiourea derivatives” (J Med Chem, 2005).

How the values were obtained:
MT4 [1] = assay: Cytotoxic concentration required to reduce the viability of mock infected MT-4 cells determined by MTT method; format: functional; settings: Homo sapiens
Procedure, shortened: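 Viability of mock-infected MT-4 cells, assayed in parallel with the antiviral test, read by MTT. CC50 is the concentration that lowers viability by 50%. Values are means of three separate experiments, with variation among triplicates under 10%. The highest concentration tested was 100 µM.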

MT4 [2] = assay: Ratio of CC50 to that of EC50 determined in MT-4 cells; format: functional
Procedure, shortened: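 Selectivity index, calculated as CC50/EC50. CC50 came from MTT viability of mock-infected MT-4 cells and EC50 from MTT-read protection of HIV-1-infected MT-4 cells from cytopathogenicity, with both run in parallel. Values are means of three experiments.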

MT4 [3] = assay: Effective concentration require to protect MT-4 cells from HIV-1 Y181C mutant induced cytopathogenicity was determined by MTT method; format: functional, cell-based, Homo sapiens
Procedure, shortened: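 HIV-1 strains carrying the Y181C RT mutation in MT-4 cells. EC50 is the concentration giving 50% protection from virus-induced cytopathogenicity, read out by MTT. Trovirdine was run as the reference. Values are means of three separate experiments.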

MT4 [4] = assay: Effective concentration require to protect MT-4 cells from human immunodeficiency virus type 1 induced cytopathogenicity was determined by MTT method; format: functional, cell-based
Procedure, shortened: (§1)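 MT-4 cells infected with HIV-1, with test compounds added. Protection from virus-induced cytopathogenicity was read by MTT. EC50 is the concentration giving 50% protection. Values are means of three separate experiments, with variation among triplicates under 10%. Trovirdine served as the reference.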

C8166 = assay: Effective concentration required to reduce the amount of p24 antigen levels in wild type human immunodeficiency virus type 1 infected C8166 cultures; format: functional
Procedure, shortened: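 C8166 cultures infected with wild-type HIV-1. p24 antigen in the cultures was measured after compound treatment, and EC90 is the concentration that reduces p24 by 90%. Trovirdine served as the reference.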

[5] = target: T1, Human immunodeficiency virus type 1 reverse transcriptase (Human immunodeficiency virus 1, UniProt Q72547); assay: Inhibitory concentration against HIV-1 virion reverse transcriptase
[6] = target: T1, Human immunodeficiency virus type 1 reverse transcriptase; assay: Inhibitory concentration against HIV-1 mutant reverse transcriptase (K103R)
[7] = target: T1, Human immunodeficiency virus type 1 reverse transcriptase; assay: Inhibitory concentration against HIV-1 wild type reverse transcriptase (IIIB)
[8] = target: Human immunodeficiency virus type 1 reverse transcriptase (Human immunodeficiency virus 1, UniProt Q72547, Y181C); assay: Inhibitory concentration against HIV-1 mutant reverse transcriptase (Y181C)
[9] = target: Human immunodeficiency virus type 1 reverse transcriptase (Human immunodeficiency virus 1, UniProt Q72547, K103N/Y181C); assay: Inhibitory concentration against HIV-1 mutant reverse transcriptase (K103N+Y181C)
MT4 [10] = assay: Effective concentration require to inhibit human immunodeficiency virus type 1 induced cytopathogenicity in MT-4 cells determined by MTT method; format: functional, cell-based; procedure, shortened: as §1

SMILES | CC50 (MT4 [1]) [nM] | SI (MT4 [2]) | EC50 (MT4 [3]) [nM] | EC50 (MT4 [4]) [nM] | EC90 (C8166) [nM] | IC50 [5] [nM] | IC50 [6] [nM] | IC50 [7] [nM] | IC50 [8] [nM] | IC50 [9] [nM] | EC50 (MT4 [10]) [nM]
O=C1c2ccccc2C(=O)N1CCOC(=S)Nc1ccc(Cl)cc1 | > 100000 | >2500 | 2300 | 40 | 40 |  |  |  |  |  | 
O=C1c2ccccc2C(=O)N1CCOC(=S)Nc1ccc(Br)cc1 | > 100000 | >3333 | 2400 | 30 | 15 |  |  |  |  |  | 
CC(CO/C(S)=N\c1ccc(Cl)cc1)NC(=O)c1ccccc1C(=O)O (stereo unspecified) | > 100000 | >20 |  | 5000 |  |  |  |  |  |  | 
O=C1c2ccccc2C(=O)N1CCOC(=S)Nc1ccccc1 | > 100000 | >83.3 |  | 1200 |  | 600 |  |  |  |  | 
CC(CN1C(=O)c2ccccc2C1=O)O/C(S)=N/c1ccc([N+](=O)[O-])cc1 (stereo unspecified) | > 100000 | >11.6 |  | 8600 |  |  |  |  |  |  | 
O=C1c2ccccc2C(=O)N1CCOC(=S)Nc1ccc(I)cc1 | > 100000 | >5000 |  | 20 | 40 |  | 2300 | 90 | > 20000 | > 20000 | 
O=C1c2ccccc2C(=O)N1CCCOC(=S)Nc1ccc([N+](=O)[O-])cc1 | ≥ 100000 | >=5.3 |  | 19000 |  |  |  |  |  |  | 
O=C(O)c1ccccc1C(=O)NCCO/C(S)=N\c1ccc(I)cc1 | > 100000 | >769 |  | 130 |  |  | > 20000 | 1700 | 4800 | > 20000 | 
O=C1c2ccccc2C(=O)N1CCOC(=S)Nc1ccc(F)cc1 | > 100000 | >1000 | 38000 | 100 | 100 |  |  |  |  |  | 
CC(CO/C(S)=N\c1ccc([N+](=O)[O-])cc1)NC(=O)c1ccccc1C(=O)O (stereo unspecified) | > 100000 | >7.7 |  | 13000 |  |  |  |  |  |  | 
Cc1ccc(NC(=S)OCCN2C(=O)c3ccccc3C2=O)cc1 | > 100000 | >5000 |  | 20 | 15 |  |  |  |  |  | 1800
Cc1ccc(/N=C(/S)OC(C)CNC(=O)c2ccccc2C(=O)O)cc1 (stereo unspecified) | > 100000 | >2.4 |  | 41000 |  |  |  |  |  |  | 
O=C(Nc1ccc([N+](=O)[O-])cc1)OCCN1C(=O)c2ccccc2C1=O | > 100000 | >200 |  | 500 |  |  |  |  |  |  | 
N#Cc1ccc(NC(=S)OCCN2C(=O)c3ccccc3C2=O)cc1 | > 100000 | >1429 | 5900 | 70 | 100 |  |  |  |  |  | 
O=C1c2ccccc2C(=O)N1CCOC(=S)Nc1ccc([N+](=O)[O-])cc1 | 65000 | 1625 | 6000 | 40 | 30 |  |  |  |  |  | 
Cl.S=C(NCCc1ccccn1)Nc1ccc(Br)cn1 [TROVIRDINE HYDROCHLORIDE] | 60000 | 3000 | 1200 | 20 | 15 |  | > 20000 | 1030 | 15000 | > 20000 | 
